Source: ChEMBL document CHEMBL1121364, “Nucleoside conjugates as potential antitumor agents. 3. Synthesis and antitumor activity of 1-(beta-D-arabinofuranosyl)cytosine conjugates of corticosteroids” (1980)

Experiments:
[1] = test system: L1210; assay: Antitumor activity in the mice with intraperitoneal implanted L1210 lymphoid leukemia at the dose of 75 mg/kg/day x 5 was determined as mean survival of treated group compared to untreated; 28.5/9.5; type: functional, Mus musculus
[2] = test system: L1210; assay: Antitumor activity in the mice with intraperitoneal implanted L1210 lymphoid leukemia at the dose of 25 mg/kg/day x 5 was determined as mean survival of treated group compared to untreated; 18/9.5; type: functional, Mus musculus
Method in brief: (§1)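 C3D2F1/J female mice (C3H/HeJ female × DBA/2J male), groups of six to eight, average weight 25 g. Inoculated ip with 1 × 10^6 L1210 ascites cells taken from DBA/2Ha donor mice bearing 3-5 day old tumors. Compounds were dissolved in 0.154 N NaOH, neutralized with 0.154 N HCl (final 0.9% NaCl), and given ip daily for 5 days from 24 h post-implant. Median survival T/C; ILS = (T/C − 1) × 100; 30-day survivors counted.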

[3] = test system: L1210; assay: Antitumor activity in the mice with intraperitoneal implanted L1210 lymphoid leukemia at the dose of 50 mg/kg/day x 5 was determined as mean survival of treated group compared to untreated; 20.5/8.5; type: functional, Mus musculus
[4] = test system: L1210; assay: Antitumor activity in the mice with intraperitoneal implanted L1210 lymphoid leukemia at the dose 100 mg/kg/day x 5 was determined as percentage increase in the life span as compared with control tumor bearers; type: functional; details: Mus musculus, L1210, ip
Method in brief: (§2)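 Female C3D2F1/J mice (C3H/HeJ × DBA/2J), groups of six to eight, average weight 25 g. Each mouse got 1 × 10^6 L1210 ascites cells ip, taken from DBA/2Ha donor mice bearing 3-5 day tumors. Compound was dissolved in 0.154 N NaOH and neutralized with 0.154 N HCl (final 0.9% NaCl). Dosed ip daily ×5, starting 24 h after implant. Recorded body weight change on day 8, survival range, median survival and 30-day survivors. ILS = (T/C − 1) × 100.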

[5] = test system: L1210; assay: Antitumor activity in mice with intraperitoneal implanted L1210 lymphoid leukemia at the dose 75 mg/kg/day x 5 was determined as weight change (g/mouse) on 8th day; type: functional
Method in brief: (§3)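 C3D2F1/J female mice (C3H/HeJ × DBA/2J), groups of six to eight, average 25 g, inoculated ip with 1 × 10^6 L1210 ascites cells taken from DBA/2Ha donor mice carrying 3-5 day tumors. Compound dissolved in 0.154 N NaOH, then neutralized with 0.154 N HCl to give 0.9% NaCl. Given ip daily for 5 consecutive days starting 24 h after implantation. Body weight change per mouse recorded on day 8.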

[6] = test system: L1210; assay: In Vitro evaluation for the antiproliferative activity by observing the growth inhibition of L1210 lymphoid leukemia cells in culture at 72 hour; type: functional, Mus musculus
Method in brief: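 Growth of L1210 lymphoid leukemia cells in culture measured by Trypan blue exclusion of viable cells after 72 h of drug exposure. ED50 is the concentration giving 50% growth inhibition. In some runs the compound was first preincubated in medium at 37 °C for 24 or 48 h before the assay.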

[7] = test system: L1210; assay: Antitumor activity in mice with intraperitoneal implanted L1210 lymphoid leukemia at the dose 100 mg/kg/day x 5 was determined as weight change (g/mouse) on 8th day; type: functional; method in brief: as §3
[8] = test system: L1210; assay: Antitumor activity in mice with intraperitoneal implanted L1210 lymphoid leukemia at the dose 25 mg/kg/day x 5 was determined as weight change (g/mouse) on 8th day; type: functional; method in brief: as §3
[9] = test system: L1210; assay: Antitumor activity in mice with intraperitoneal implanted L1210 lymphoid leukemia at the dose 50 mg/kg/day x 5 was determined as weight change (g/mouse) on 8th day; type: functional; method in brief: as §3
[10] = test system: L1210; assay: Antitumor activity in the mice with intraperitoneal implanted L1210 lymphoid leukemia at the dose 100 mg/kg/day x 5 was determined and number of animals survived on 30 th day were reported; 0/6; type: functional, Mus musculus; method in brief: as §2
[11] = test system: L1210; assay: Antitumor activity in the mice with intraperitoneal implanted L1210 lymphoid leukemia at the dose 18.7 and 26.6 mg/kg/day x 5 was determined and number of animals survived on 30 th day were reported; 0/8; type: functional, Mus musculus; method in brief: as §2
[12] = test system: L1210; assay: Antitumor activity in the mice with intraperitoneal implanted L1210 lymphoid leukemia at the dose 25 mg/kg/day x 5 was determined and number of animals survived on 30 th day were reported; 0/8; type: functional, Mus musculus; method in brief: as §2
[13] = test system: L1210; assay: Antitumor activity in the mice with intraperitoneal implanted L1210 lymphoid leukemia at the dose 50 mg/kg/day x 5 was determined as Survival time in days; Range is 14-23 days; type: functional, Mus musculus; method in brief: as §2
[14] = test system: L1210; assay: Antitumor activity in the mice with intraperitoneal implanted L1210 lymphoid leukemia at the dose 50 mg/kg/day x 5 was determined and number of animals survived on 30 th day were reported; 0/8; type: functional, Mus musculus; method in brief: as §2
[15] = test system: L1210; assay: Antitumor activity in the mice with intraperitoneal implanted L1210 lymphoid leukemia at the dose 75 mg/kg/day x 5 was determined and number of animals survived on 30 th day were reported; 3/8; type: functional, Mus musculus; method in brief: as §1
[16] = test system: L1210; assay: Antitumor activity in the mice with intraperitoneal implanted L1210 lymphoid leukemia at the dose 50 mg/kg/day x 5 was determined as percentage increase in the life span as compared with control tumor bearers; type: functional; details: Mus musculus, L1210, ip; method in brief: as §1
[17] = test system: L1210; assay: Antitumor activity in the mice with intraperitoneal implanted L1210 lymphoid leukemia at the dose 75 mg/kg/day x 5 was determined as percentage increase in the life span as compared with control tumor bearers; type: functional; details: Mus musculus, L1210, ip; method in brief: as §1
[18] = test system: L1210; assay: Antitumor activity in the mice with intraperitoneal implanted L1210 lymphoid leukemia at the dose 9.2 and 13.2 mg/kg/day x 5 was determined as percentage increase in the life span as compared with control tumor bearers; type: functional, Mus musculus; method in brief: as §1
[19] = test system: L1210; assay: Antitumor activity in the mice with intraperitoneal implanted L1210 lymphoid leukemia at the dose 100 mg/kg/day x 5 was determined as Survival time in days; Range is 10-16 days; type: functional, Mus musculus; method in brief: as §2
[20] = test system: L1210; assay: Antitumor activity in the mice with intraperitoneal implanted L1210 lymphoid leukemia at the dose 75 mg/kg/day x 5 was determined as Survival time in days; Range is 18-37 days; type: functional, Mus musculus; method in brief: as §1
[21] = test system: L1210; assay: Antitumor activity in the mice with intraperitoneal implanted L1210 lymphoid leukemia at the dose 9.2 and 13.2 mg/kg/day x 5 was determined as Survival time in days; Range is 13-24 days; type: functional, Mus musculus; method in brief: as §1
[22] = test system: L1210; assay: Antitumor activity in the mice with intraperitoneal implanted L1210 lymphoid leukemia at the dose 25 mg/kg/day x 5 was determined as Survival time in days; Range is 14-27 days; type: functional, Mus musculus; method in brief: as §2
[23] = test system: L1210; assay: Antitumor activity in the mice with intraperitoneal implanted L1210 lymphoid leukemia at the dose 18.7 and 26.6 mg/kg/day x 5 was determined as percentage increase in the life span as compared with control tumor bearers; type: functional, Mus musculus; method in brief: as §2
[24] = test system: L1210; assay: Antitumor activity in the mice with intraperitoneal implanted L1210 lymphoid leukemia at the dose 25 mg/kg/day x 5 was determined as percentage increase in the life span as compared with control tumor bearers; type: functional; details: Mus musculus, L1210, ip; method in brief: as §2
[25] = test system: L1210; assay: Antitumor activity in the mice with intraperitoneal implanted L1210 lymphoid leukemia at the dose 9.2 and 13.2 mg/kg/day x 5 was determined and number of animals survived on 30 th day were reported; 0/6; type: functional, Mus musculus; method in brief: as §1
[26] = test system: L1210; assay: Antitumor activity in the mice with intraperitoneal implanted L1210 lymphoid leukemia at the dose of 100 mg/kg/day x 5 was determined as median survival of treated group compared to untreated; 16/11

C[C@]12CCC(=O)C=C1CC[C@@H]1[C@@H]2CC[C@@]2(C)[C@H]1CC[C@]2(O)C(=O)COP(=O)(O)OC[C@H]1O[C@@H](n2ccc(N)nc2=O)[C@@H](O)[C@@H]1O
T/C [1]: 28.5 | T/C [2]: 18 | T/C [3]: 20.5 | ILS at 100 mg/kg/day [4]: 46% | Weight change [5]: 0.46 g mouse-1 | ED 50 [6]: 80 nM | Weight change [7]: -3.82 g mouse-1 | Weight change [8]: 1.55 g mouse-1 | Weight change [9]: -2.5 g mouse-1 | Survivors [10]: 0 | Survivors [11]: 0 | Survivors [12]: 0 | Survival time [13]: 14 days | Survivors [14]: 0 | Survivors [15]: 3 | ILS at 50 mg/kg/day [16]: 141% | ILS at 75 mg/kg/day [17]: 200% | ILS [18]: 59% | Survival time [19]: 10 days | Survival time [20]: 18 days | Survival time [21]: 13 days | Survival time [22]: 14 days | ILS [23]: 77% | ILS at 25 mg/kg/day [24]: 90% | Survivors [25]: 0 | T/C [26]: 16
